Only some compounds are listed: those with a hit (about 2.3% of all), similar ones and a draw of the others.
OXTR agonist: human OXTR agonism. activation, % at 3 µM. 320,000 compounds, 0.32% hits. CHO-OTR cells, Fluo-8 calcium fluorescence; normalized: DMSO 0%, oxytocin 100%. P30559. AID 2435;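 active = activation above the mean of all tested compounds plus 3 SD, cutoff set per screening run, cut at about 20% in these data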;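 also: peak over basal fluorescence ratio from a 100 s FLIPR kinetic read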
Target sequence (P30559 whole entry, looked up): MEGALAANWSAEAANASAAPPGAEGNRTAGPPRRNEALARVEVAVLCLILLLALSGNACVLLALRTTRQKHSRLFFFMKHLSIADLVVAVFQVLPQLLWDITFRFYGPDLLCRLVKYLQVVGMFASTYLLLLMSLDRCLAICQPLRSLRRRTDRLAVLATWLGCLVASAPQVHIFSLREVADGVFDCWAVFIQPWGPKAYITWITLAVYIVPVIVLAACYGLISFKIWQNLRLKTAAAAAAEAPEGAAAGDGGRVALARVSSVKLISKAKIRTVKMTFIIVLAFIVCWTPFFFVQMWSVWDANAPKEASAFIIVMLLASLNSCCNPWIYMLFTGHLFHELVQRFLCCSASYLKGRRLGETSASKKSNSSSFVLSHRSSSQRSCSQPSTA
OXTR potentiate: potentiators of human oxytocin receptor; P30559; CHO-OTR cells, Fluo-8 calcium fluorescence, potentiator mode; 0% = oxytocin EC15, 100% = EC100; activation, % at 3 µM; 320,000 compounds, 0.061% hits;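 active = activation above that plate's cutoff, the mean activation of tested compounds plus 3 SD, cut at about 6.6% in these data, passing the limit was not always enough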;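 also: 100% uses oxytocin at 75 nM as the full agonist control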
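Measured by – Fluo-8 calcium dye fluorescence · Test system – human OTR in CHO cells · Dosing – one concentration, 3.0 µM compound · Controls – EC15 oxytocin alone as 0%, 75 nM oxytocin as 100% · Evaluation – normalized max/min fluorescence ratio, % activation · Timing – 6 min pre-incubation, 100 s read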
TAAR1 antag: antagonists of human TAAR1 | Q96RJ0 | CHO RD-HGA16 TAAR1, Fluo-8 calcium fluorescence, antagonist | inhibition, % at 3 µM | 360,000 compounds, 1.5% hits | AID 624466;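 active = inhibition above a per-plate cutoff, the mean inhibition of test compounds on that plate plus 3 SD, cut at about 49% in these data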;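 also: 0% = DMSO plus EC80 beta-PEA response and 100% = DMSO alone without agonist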
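Material: RD-HGA16 CHO cells with stable hTAAR1 and Gα16; Dosing: single nominal final test compound concentration of 3 µM; Schedule: seeding 17-24 h prior, 75-min 37 °C, 30-min RT dye loading; Detection: kinetic Fluo-8 calcium fluorescence measurement; Measure: % inhibition from peak post-agonist over basal fluorescence ratio; Benchmarks: vehicle and agonist controls.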
TAAR1 agonist: human TAAR1 agonism; Q96RJ0; CHO RD-HGA16 TAAR1, Fluo-8 calcium fluorescence; vehicle wells 0%, saturating PEA agonist 100%; activation, % at 3 µM; 360,000 compounds, 0.99% hits; AID 624467;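 active = activation above the mean activation of all test compounds in the run plus 3 SD, cut at about 38% in these data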
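Test system: RD-HGA16 (CHO) cells co-expressing Gα16 and hTAAR1 / Benchmarks: DMSO vehicle as 0%, PEA at EC100 as 100% / Repeats: no replicates (n 1) / Measure: % activation from peak over basal fluorescence ratio, DMSO-to-PEA scaled / Timing: 17-24 h plating, Fluo-8 75 min 37 °C, 30 min RT / Technique: kinetic Fluo-8 calcium fluorescence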
V1R ag counter: activates human V1a receptor in oxytocin agonist counter-screen | P37288 | CHO-V1R cells, Fluo-8 calcium fluorescence, agonist mode; 0% DMSO, 100% 3 nM vasopressin | AID 2797 | 320,000 compounds, 0.25% hits | activation, % at 3 µM;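 active = activation above the mean activation of all tested compounds plus 3 SD, per screening run, cut at about 20% in these data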;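 also: signal is peak over basal fluorescence ratio across a 100 second FLIPR read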
OXTR pot confirm: confirmation of human oxytocin receptor potentiators | activation, % at 3 µM | 180 tested, under 10 active | CHO-OTR cells, Fluo-8 calcium fluorescence, potentiation; scaled from low-dose to maximal oxytocin | shares compounds with OXTR potentiate;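 active = mean percent activation over triplicates above a cutoff set from solvent-only control plates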;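 also: compounds tested in the presence of an EC15 dose of oxytocin; 0% = EC15 oxytocin with DMSO and 100% = EC100 oxytocin with DMSO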
The depositor's hits bear a star.

For COC(=O)C1CC(Cl)CN1c1ncc(C(F)(F)F)cc1Cl (stereo not drawn) the results were OXTR agonist -3, OXTR potentiate 16*, TAAR1 antag -2, TAAR1 agonist 0, V1R ag counter -1 and OXTR pot confirm -2.
`COc1cccc(NC(=O)Nc2ccncc2)c1` gave OXTR agonist 2, OXTR potentiate 5, TAAR1 antag -9, TAAR1 agonist 17 and V1R ag counter 1.
For COc1ccccc1CN1CCNC(=O)C1CC(=O)O (stereo not drawn) the results were OXTR agonist 2, OXTR potentiate 0, TAAR1 antag 15, TAAR1 agonist 5 and V1R ag counter 1.
Screening CCOc1ccccc1Oc1c(C)oc2cc(OC(=O)c3ccco3)ccc2c1=O returned OXTR agonist -1, OXTR potentiate 13*, TAAR1 antag -1, TAAR1 agonist 8, V1R ag counter 0 and OXTR pot confirm 1.
`COCc1cc(N2CCNC[C@H]2C)ccc1N1CCN(Cc2ccccc2)[C@H](C)C1` gave TAAR1 antag -12 and TAAR1 agonist 4.
`Cn1ncc2c(NCCO)nc(Cl)nc21` gave TAAR1 antag 2 and TAAR1 agonist 2.
O=c1[nH]c(=S)[nH]c2c1C(c1ccccc1)OC(C1CCCCC1)C2 (stereo not drawn) was read as TAAR1 antag -1 and TAAR1 agonist -1.
`CC(C)CC(NC(=O)C(CC(C)C)NC(=O)OC(C)(C)C)C(=O)O` (stereo not drawn) gave OXTR agonist -1, OXTR potentiate -10, TAAR1 antag -6, TAAR1 agonist 12 and V1R ag counter 1.
COc1ccc2cc(S(=O)(=O)N3CCOCC3)ccc2c1 was read as OXTR agonist 0, OXTR potentiate 11*, TAAR1 antag 4, TAAR1 agonist 0, V1R ag counter 1 and OXTR pot confirm -4.
Screening CCN(CC)CCN1C(=O)C(O)=C(C(=O)c2cc3ccccc3o2)C1c1cccnc1 (stereo not drawn) returned OXTR agonist 1, OXTR potentiate 0, TAAR1 antag -17, TAAR1 agonist 11 and V1R ag counter 3.
For COc1ccc2c(c1)OC[C@H]1[C@H]2N2C(=O)c3cc(F)ccc3NC(=O)[C@@]2(C)[C@H]1c1ccccc1 the results were OXTR agonist 2, OXTR potentiate 13*, TAAR1 antag 7, TAAR1 agonist -1, V1R ag counter 2 and OXTR pot confirm -8.
`O=C(NCc1ccccc1)C(=O)NCC1OCCN1S(=O)(=O)c1ccc2c(c1)OCCO2` (stereo not drawn) gave OXTR agonist 0, OXTR potentiate -2, TAAR1 antag -11, TAAR1 agonist 1 and V1R ag counter 0.
`CCOC(=O)c1c(CN2CCC(C)CC2)oc2ccc(OC)cc12` gave OXTR agonist -2, OXTR potentiate 12*, TAAR1 antag -21, TAAR1 agonist 8, V1R ag counter -1 and OXTR pot confirm -5.
`COc1cc2nc(CN(C)Cc3nc4ccccc4c(=O)[nH]3)[nH]c(=O)c2cc1OC` gave OXTR agonist 1, OXTR potentiate 3, TAAR1 antag -17, TAAR1 agonist 7 and V1R ag counter 0.
Screening O=C1/C(=C/c2cccs2)Cc2ccccc21 returned OXTR agonist -2, OXTR potentiate 5, TAAR1 antag -9, TAAR1 agonist -2 and V1R ag counter -1.
Screening CN(C)CCCN(C(=O)c1ccc(S(=O)(=O)N2CCc3ccccc32)cc1)c1nc2c(Cl)cccc2s1 returned OXTR agonist 1, OXTR potentiate -7, TAAR1 antag 20, TAAR1 agonist 34 and V1R ag counter 1.
Cc1ccc(C2=NS(=O)(=O)N(C)C(C(=O)NCc3cccs3)=C2)cc1 was read as OXTR agonist 2, OXTR potentiate -4, TAAR1 antag 27, TAAR1 agonist 9 and V1R ag counter 3.
`C[C@H]1[C@@H](c2ccccc2)Oc2ccc(Cl)cc2S(=O)(=O)N1Cc1cccc(Cl)c1` gave TAAR1 antag -21 and TAAR1 agonist 2.
`CCOC(=O)c1cnc2cc(-c3ccc(C)cc3)nn2c1-c1ccccc1` gave OXTR agonist 2, OXTR potentiate 14*, TAAR1 antag 30, TAAR1 agonist 7, V1R ag counter 1 and OXTR pot confirm -11.
`CCOC(=O)c1ccc(S(=O)(=O)N2CCNCC2)cc1` gave OXTR agonist 1, OXTR potentiate 13*, TAAR1 antag 11, TAAR1 agonist 6, V1R ag counter 6 and OXTR pot confirm -4.
O=C(COc1ccccc1)NCC(=O)N/N=C/c1ccc(O)cc1O was read as OXTR agonist 0, OXTR potentiate 0, TAAR1 antag 0, TAAR1 agonist 6 and V1R ag counter 2.
For C=C1[C@@H](CCO)N(S(=O)C(C)(C)C)C[C@@H]1C (stereo partly drawn) the results were TAAR1 antag 1 and TAAR1 agonist 0.
For CN(Cc1ccccc1)C(=O)CCS(=O)(=O)c1ccc2c(c1)NC(=O)CS2 the results were OXTR agonist 2, OXTR potentiate -6 and V1R ag counter 1.
Screening O=C(NC(=S)Nc1ccccc1N1CCCC1)c1ccc(-c2cccc([N+](=O)[O-])c2)o1 returned OXTR agonist 0, OXTR potentiate 11*, TAAR1 antag -12, TAAR1 agonist 14, V1R ag counter -1 and OXTR pot confirm -7.
Screening C/C(=N/NC(=O)CNC(=O)c1ccccn1)c1cccc([N+](=O)[O-])c1 returned OXTR agonist 1, OXTR potentiate 12*, TAAR1 antag 11, TAAR1 agonist 7, V1R ag counter 1 and OXTR pot confirm -3.
Screening COC(=O)Cn1ncc(N2CC(C)OC(C)C2)c(Cl)c1=O (stereo not drawn) returned OXTR agonist 0, OXTR potentiate -10, TAAR1 antag 6, TAAR1 agonist -2 and V1R ag counter 0.
For Cc1ccc(NC(=O)CCS(=O)(=O)c2ccccc2)cc1S(=O)(=O)N1CCOCC1 the results were OXTR agonist 2, OXTR potentiate 11*, TAAR1 antag -13, TAAR1 agonist 5, V1R ag counter 1 and OXTR pot confirm -1.
O=C(Nc1ccncc1)c1cc(C2CCCCN2C(=O)CCCc2ccccc2)on1 (stereo not drawn) was read as TAAR1 antag 17 and TAAR1 agonist 16.
O=C(NNC(=O)c1ccc(-c2ccccc2)cc1)c1ccccc1 was read as OXTR agonist 2, OXTR potentiate 12*, TAAR1 antag -1, TAAR1 agonist 0, V1R ag counter 1 and OXTR pot confirm -9.
For C[C@H]1COC(=O)[C@@H](Cc2ccc(F)cc2)C/C=C\C[C@@H](CC(=O)NCCO)C(=O)N1 the results were OXTR agonist 2, OXTR potentiate 14*, TAAR1 antag 9, TAAR1 agonist 8, V1R ag counter 1 and OXTR pot confirm -3.
